Measured values as given in ChEMBL document CHEMBL3997791, “Nanomolar-Potency Aminophenyl-1,3,5-triazine Activators of the Cystic Fibrosis Transmembrane Conductance Regulator (CFTR) Chloride Channel for Prosecretory Therapy of Dry Eye Diseases” (J Med Chem, 2017).
Calls of active or inactive are those of the source. The rule behind the calls is not given here.

What was measured:
[1] = biological target: T1, Cystic fibrosis transmembrane conductance regulator (Homo sapiens, UniProt P13569); experiment: Activation of human CFTR expressed in forskolin-stimulated basolateral membrane permeabilized FRT cells co-expressing YFP assessed as increase in short-circuit current by voltage clamp method; assay type: cell-based
T1 sequence (P13569 whole entry, looked up): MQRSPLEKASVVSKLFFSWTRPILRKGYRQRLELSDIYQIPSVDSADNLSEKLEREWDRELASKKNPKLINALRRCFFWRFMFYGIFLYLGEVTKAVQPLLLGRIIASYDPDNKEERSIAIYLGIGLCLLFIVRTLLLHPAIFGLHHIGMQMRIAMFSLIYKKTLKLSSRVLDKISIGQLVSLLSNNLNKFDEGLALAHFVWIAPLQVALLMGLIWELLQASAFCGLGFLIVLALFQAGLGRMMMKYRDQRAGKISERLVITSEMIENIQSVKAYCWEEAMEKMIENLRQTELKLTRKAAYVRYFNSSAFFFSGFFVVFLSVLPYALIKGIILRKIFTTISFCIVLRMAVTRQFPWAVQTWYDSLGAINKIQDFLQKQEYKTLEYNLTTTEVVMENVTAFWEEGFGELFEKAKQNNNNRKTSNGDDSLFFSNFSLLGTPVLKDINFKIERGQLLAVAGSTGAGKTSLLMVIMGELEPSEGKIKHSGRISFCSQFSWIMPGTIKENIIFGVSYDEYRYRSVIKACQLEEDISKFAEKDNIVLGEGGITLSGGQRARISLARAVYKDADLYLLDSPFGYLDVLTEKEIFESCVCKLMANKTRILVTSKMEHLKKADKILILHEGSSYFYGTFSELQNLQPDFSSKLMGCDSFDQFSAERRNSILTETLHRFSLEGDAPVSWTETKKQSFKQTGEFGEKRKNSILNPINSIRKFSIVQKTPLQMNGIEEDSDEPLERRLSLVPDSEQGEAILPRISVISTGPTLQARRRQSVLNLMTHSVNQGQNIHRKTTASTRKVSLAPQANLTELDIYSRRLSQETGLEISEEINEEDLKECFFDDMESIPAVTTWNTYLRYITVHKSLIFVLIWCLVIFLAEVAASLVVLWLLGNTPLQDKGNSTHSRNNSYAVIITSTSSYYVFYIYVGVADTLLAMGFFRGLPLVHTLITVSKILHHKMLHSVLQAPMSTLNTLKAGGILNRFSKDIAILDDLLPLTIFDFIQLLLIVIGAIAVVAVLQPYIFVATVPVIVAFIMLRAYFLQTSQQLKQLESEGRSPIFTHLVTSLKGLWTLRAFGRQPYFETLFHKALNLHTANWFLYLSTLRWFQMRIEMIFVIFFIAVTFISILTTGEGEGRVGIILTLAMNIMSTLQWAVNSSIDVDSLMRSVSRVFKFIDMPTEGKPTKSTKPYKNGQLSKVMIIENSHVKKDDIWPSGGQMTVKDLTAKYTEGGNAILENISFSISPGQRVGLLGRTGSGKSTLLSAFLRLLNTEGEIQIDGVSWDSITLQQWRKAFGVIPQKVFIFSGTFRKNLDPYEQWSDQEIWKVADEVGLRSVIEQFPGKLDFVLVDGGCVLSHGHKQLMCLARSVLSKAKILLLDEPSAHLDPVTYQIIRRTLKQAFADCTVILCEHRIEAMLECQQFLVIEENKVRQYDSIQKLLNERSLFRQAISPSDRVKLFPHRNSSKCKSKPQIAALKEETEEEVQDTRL
Procedure, shortened: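 Ussing chamber with FRT cells co-expressing human wild-type CFTR and YFP. Basolateral side had HCO3−-buffered solution and the apical side half-Cl− solution. The basolateral membrane was permeabilized with 250 µg/mL amphotericin B. Solutions were gassed with 95% O2/5% CO2 at 37 °C. A low forskolin concentration was added first, then cumulative compound additions, then maximal forskolin and 10 µM CFTRinh-172; n = 3.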

[2] = Elevation of cytoplasmic calcium level in Fischer rat thyroid cells co-expressing YFP and human CFTR at 10 uM incubated for 5 mins by fluo-4 dye based fluorescence assay; assay type: ADME; settings: thyroid cell
Procedure, shortened: (§1)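 FRT cells in 96-well plates loaded with Fluo-4 NW, pretreated 5 min with 10 μM compound or control; 100 μM ATP added as calcium agonist. Fluorescence followed in plate reader with syringe pumps. Representative of two to four experiment sets.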

[3] = Elevation of cAMP level in Fischer rat thyroid cells co-expressing YFP and human CFTR at 10 uM incubated for 10 mins by immunoassay; assay type: ADME, cell-based; settings: thyroid cell
Procedure, shortened: (§2)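 FRT cells expressing wild-type CFTR in 12-well plates, PBS-washed, incubated 10 min with 10 μM compound without or with 90 nM forskolin; references were forskolin alone (90 nM, 20 μM) and 20 μM forskolin + 100 μM IBMX. Lysates assayed for cAMP by immunoassay; mean ± SEM, n = 4.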

[4] = Suppression of ATP-stimulated elevation of cytoplasmic calcium level in Fischer rat thyroid cells co-expressing YFP and human CFTR at 10 uM incubated for 5 mins by fluo-4 dye based fluorescence assay; assay type: ADME; settings: thyroid cell; procedure, shortened: as §1
HT-29 [5] = experiment: Inhibition of iodide influx in human HT-29 cells expressing YFP at 10 uM measured after 10 mins for 2 to 12 sec in presence of ATP by fluorescence assay; assay type: functional, cell-based
Procedure, shortened: (§3)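 HT-29 cells expressing YFP halide sensor, 10 μM compound, for non-TMEM16A calcium-activated chloride channel. Plate reader fluorescence quenching after iodide addition (activation) or iodide plus ATP addition (inhibition); initial rate of iodide influx computed as linear measure of channel function. Representative of two to four experiment sets.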

HT-29 [6] = experiment: Increase of iodide influx in human HT-29 cells expressing YFP at 10 uM measured after 10 mins for 2 to 12 sec by fluorescence assay; assay type: functional, cell-based; procedure, shortened: as §3
Homo sapiens = species: Homo sapiens; experiment: Inhibition of calcium-activated chloride channel in human primary bronchial epithelial cells assessed as inhibition of ATP-induced short-circuit current at 10 uM preincubated for 10 mins followed by ATP addition by voltage clamp method
Procedure, shortened: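 Primary human bronchial epithelial cells grown at air-liquid interface, mounted in Ussing chambers in symmetrical HCO3−-buffered solutions (95% O2/5% CO2, 37 °C), with Ag/AgCl electrodes. After 10 min preincubation with 10 µM compound, sequential additions were 20 µM amiloride, 20 µM forskolin, 10 µM CFTRinh-172 and 100 µM ATP. Traces represent two to four experiment sets.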

[7] = biological target: T2, Anoctamin-1 (Homo sapiens) (UniProt Q5XXA6); experiment: Activation of human TMEM16A expressed in FRT cells co-expressing YFP assessed as increase in iodide influx at 10 uM measured after 10 mins for 2 to 12 sec by fluorescence assay; assay type: cell-based
T2 sequence (whole entry): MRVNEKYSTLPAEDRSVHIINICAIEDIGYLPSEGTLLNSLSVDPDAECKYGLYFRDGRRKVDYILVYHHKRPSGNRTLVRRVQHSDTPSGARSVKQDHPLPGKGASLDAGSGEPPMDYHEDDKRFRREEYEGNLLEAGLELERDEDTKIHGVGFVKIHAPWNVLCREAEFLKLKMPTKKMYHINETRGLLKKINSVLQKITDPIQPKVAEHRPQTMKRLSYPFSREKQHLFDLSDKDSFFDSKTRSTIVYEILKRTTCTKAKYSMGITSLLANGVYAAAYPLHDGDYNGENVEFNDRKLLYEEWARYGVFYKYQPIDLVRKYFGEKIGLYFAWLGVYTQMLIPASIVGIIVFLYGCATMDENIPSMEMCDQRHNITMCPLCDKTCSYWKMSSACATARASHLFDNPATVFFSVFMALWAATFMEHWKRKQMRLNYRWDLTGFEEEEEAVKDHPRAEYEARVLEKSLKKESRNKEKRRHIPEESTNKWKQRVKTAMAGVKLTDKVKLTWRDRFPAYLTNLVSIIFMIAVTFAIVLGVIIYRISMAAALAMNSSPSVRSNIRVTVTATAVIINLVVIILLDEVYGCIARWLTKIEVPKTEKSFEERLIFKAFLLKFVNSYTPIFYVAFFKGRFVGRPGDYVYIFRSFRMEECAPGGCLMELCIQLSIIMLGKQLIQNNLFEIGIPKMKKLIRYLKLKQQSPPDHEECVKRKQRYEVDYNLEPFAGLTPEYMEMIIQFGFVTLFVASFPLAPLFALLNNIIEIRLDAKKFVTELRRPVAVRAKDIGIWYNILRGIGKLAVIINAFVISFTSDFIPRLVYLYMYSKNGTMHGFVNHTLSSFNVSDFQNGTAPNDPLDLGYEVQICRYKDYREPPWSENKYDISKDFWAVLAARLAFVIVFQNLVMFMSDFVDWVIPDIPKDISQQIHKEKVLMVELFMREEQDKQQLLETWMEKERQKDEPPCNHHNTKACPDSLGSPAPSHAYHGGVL
Procedure, shortened: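 FRT cells stably coexpressing TMEM16A and YFP-H148Q; compound at 10 μM. Fluorescence quenching read in plate reader after iodide addition (activation) or iodide plus ATP addition (inhibition); initial rate of iodide influx computed as linear measure of channel function. Representative of two to four experiment sets.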

[8] = Solubility of the compound in phosphate buffered solution; assay type: physicochemical
Mus musculus = experiment: Induction of tear secretion in mouse assessed as minimum compound concentration required to show maximum effect administered as single topical dose at 1 to 3 hrs post dose by phenol red thread test; assay type: functional
Procedure, shortened: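 Dose-response in mice: single ocular doses of varied amounts (down to 25 pmol) in 2.5 μL ophthalmic vehicle to both eyes, vehicle control. Tear volume by phenol red thread (10 s, lateral canthus, isoflurane anesthesia) before and at timed points after dosing; 5 mice, 10 eyes per condition.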

[9] = Elevation of forskolin-stimulated cAMP level in Fischer rat thyroid cells co-expressing YFP and human CFTR at 10 uM incubated for 10 mins by immunoassay; assay type: ADME, cell-based; settings: thyroid cell; procedure, shortened: as §2
[10] = biological target: T1, Cystic fibrosis transmembrane conductance regulator; experiment: Activation of CFTR in human primary bronchial epithelial cells assessed as increase in forskolin-stimulated short-circuit current at 0.1 uM preincubated for 10 mins followed by forskolin addition by voltage clamp method
[11] = Metabolic stability in rat hepatic microsomes assessed as parent compound remaining at 5 uM after 60 mins in presence of NADPH by LC-MS analysis; assay type: ADME, Microsome; settings: liver microsomes, read-out: Stability
Procedure, shortened: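 Compound at 5 μM incubated at 37 °C with rat liver microsomes (1 mg/mL) in potassium phosphate buffer with 1 mM NADPH; quenched with ice-cold EtOAc, centrifuged, supernatant analysed by LC/MS (C18, water/acetonitrile with 0.1% formic acid gradient, UV 254 nm) for parent remaining; mean ± SEM, n = 3.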

Row | Compound | Activity [1] | Activity [2] | Activity [3] | Activity [4] | inhibition (HT-29 [5]) | Activity (HT-29 [6]) | inhibition (Homo sapiens) | Activity [7] | solubility [8] [µM] | Activity (Mus musculus) [pmol] | Activity [9] | Activity [10] | remaining at 1 h, 5 µM [11] [%]
1 | CNc1nc(Nc2ccccc2)nc(OCC(F)(F)C(F)F)n1 | Dose-dependent effect | Non-Toxic | Non-Toxic | Non-Toxic | inactive | inactive | inactive | inactive | ≤ 10 | 25 | Non-Toxic | Active | 
2 | CCN(CC)c1nc(Nc2ccc3ncsc3c2)nc(OC(C(F)(F)F)C(F)(F)F)n1 | Dose-dependent effect | Non-Toxic | Non-Toxic | Non-Toxic | inactive | inactive | inactive | inactive | ≤ 10 |  | Non-Toxic |  | 60
